# Activity calls are given as the source filed them. The rule behind the calls is not given here.
# Legend:
# Cannabinoid receptor 1 = Cannabinoid receptor 1 (Homo sapiens, UniProt P21554); test: biochemical; assay type: cell-based, CHO
# Cannabinoid receptor 2 = Cannabinoid receptor 2 (Homo sapiens, UniProt P34972); test: Inhibition of [3H]CP-55940 binding to human recombinant CB2 receptor in CHO cells; assay type: cell-based
# Homo sapiens = species: Homo sapiens; test: Protein binding in human liver microsome; assay type: ADME; conditions: microsomes
# How it was run: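 The tritiated compound was incubated with liver microsomes. Irreversible (covalent) binding of radioactivity to microsomal protein was measured after 1 h of incubation and expressed as pmol equiv/mg protein.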
# [1] = Bioavailability in dog at 0.2 mg/kg, iv and 0.4 mg/kg, po; assay type: ADME, organism-based, Canis lupus familiaris; conditions: in vivo
# [2] = Drug level in Sprague-Dawley rat brain at 1 mg/kg, iv after 1 hr; assay type: ADME, organism-based; parameters: dose 1 mg/kg, route intravenous; conditions: read-out: Drug uptake
# [3] = Half life in dog at 0.2 mg/kg, iv and 0.4 mg/kg, po; assay type: ADME, organism-based, Canis lupus familiaris; conditions: in vivo
# [4] = Drug level in Sprague-Dawley rat plasma at 1 mg/kg, iv after 1 hr; assay type: ADME, organism-based; parameters: dose 1 mg/kg, route intravenous; conditions: read-out: Drug uptake
# Rattus norvegicus [5] = test: Inhibition of CP-55940-induced decrease in body temperature in Sprague-Dawley rat at 3 mg/kg, iv; assay type: functional, organism-based; parameters: dose 3 mg/kg
# Rattus norvegicus [6] = test: Reduction in Sprague-Dawley rat body weight at 0.3 mg/kg, po after 14 days relative to control; assay type: functional; parameters: scale not given: the % may be the effect or the level left
# How it was run: (§1)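 Diet-induced obese (DIO) rats were dosed orally once daily (qd) for 14 days at 0.3, 1 or 3 mg/kg. Body weight change is expressed as percent reduction relative to vehicle-treated animals.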
# [7] = Half life in rhesus monkey at 0.2 mg/kg, iv and 0.4 mg/kg, po; assay type: ADME, organism-based, Macaca mulatta; conditions: in vivo
# [8] = Bioavailability in rhesus monkey at 0.2 mg/kg, iv and 0.4 mg/kg, po; assay type: ADME, organism-based, Macaca mulatta; conditions: in vivo
# [9] = Bioavailability in Sprague-Dawley rat at 1 mg/kg, iv and 2 mg/kg, po; assay type: ADME, organism-based; conditions: in vivo
# Rattus norvegicus [10] = test: Reduction in Sprague-Dawley rat body weight at 1 mg/kg, po after 14 days relative to control; assay type: functional; parameters: scale not given: the % may be the effect or the level left
# How it was run: as §1
# Rattus norvegicus [11] = test: Reduction in Sprague-Dawley rat body weight at 3 mg/kg, po after 14 days relative to control; assay type: functional; parameters: scale not given: the % may be the effect or the level left
# How it was run: as §1
# Rattus norvegicus [12] = test: Reduction in food uptake in DIO Sprague-Dawley rat at 10 mg/kg, po; assay type: functional; parameters: scale not given: the % may be the effect or the level left
# How it was run: (§2)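 Diet-induced obese rats were dosed orally. Overnight food intake was measured and reported as % change (mean ± error).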
# Rattus norvegicus [13] = test: Reduction in food uptake in DIO Sprague-Dawley rat at 3 mg/kg, po; assay type: functional; parameters: scale not given: the % may be the effect or the level left
# How it was run: as §2
# Chain of Cannabinoid receptor 1 (P21554 whole entry): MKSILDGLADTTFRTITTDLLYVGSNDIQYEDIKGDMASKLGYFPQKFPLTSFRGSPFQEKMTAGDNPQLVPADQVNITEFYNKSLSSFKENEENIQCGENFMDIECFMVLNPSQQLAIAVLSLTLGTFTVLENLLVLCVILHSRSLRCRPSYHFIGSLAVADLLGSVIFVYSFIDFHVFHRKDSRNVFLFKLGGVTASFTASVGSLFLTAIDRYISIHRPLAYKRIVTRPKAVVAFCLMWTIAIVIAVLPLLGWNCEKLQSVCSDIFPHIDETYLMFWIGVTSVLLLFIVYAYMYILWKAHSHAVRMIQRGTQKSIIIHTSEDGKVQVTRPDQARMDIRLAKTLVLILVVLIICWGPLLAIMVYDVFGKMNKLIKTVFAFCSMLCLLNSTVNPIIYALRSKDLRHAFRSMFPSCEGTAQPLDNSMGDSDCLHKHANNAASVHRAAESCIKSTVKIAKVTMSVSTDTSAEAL
# Chain of Cannabinoid receptor 2 (P34972 whole entry): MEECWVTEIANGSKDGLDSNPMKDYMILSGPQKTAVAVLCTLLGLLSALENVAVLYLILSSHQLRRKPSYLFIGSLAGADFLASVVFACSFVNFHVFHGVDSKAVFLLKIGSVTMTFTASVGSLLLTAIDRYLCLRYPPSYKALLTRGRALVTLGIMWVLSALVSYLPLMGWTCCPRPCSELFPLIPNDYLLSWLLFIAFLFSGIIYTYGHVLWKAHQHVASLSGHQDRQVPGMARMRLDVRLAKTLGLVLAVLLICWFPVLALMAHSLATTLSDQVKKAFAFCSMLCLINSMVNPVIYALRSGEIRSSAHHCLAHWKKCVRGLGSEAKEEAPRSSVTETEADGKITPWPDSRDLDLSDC
smiles,measurement,setting,value
C[C@H](NC(=O)C(C)(C)Oc1ccccc1Cl)[C@@H](Cc1ccc(Cl)cc1)c1ccccc1,IC50,Cannabinoid receptor 1,18 nM
C[C@H](NC(=O)C(C)(C)Oc1ccc(Cl)cc1)[C@@H](Cc1ccc(Cl)cc1)c1cccc(F)c1,IC50,Cannabinoid receptor 1,2.8 nM
same,IC50,Cannabinoid receptor 2,530 nM
C[C@H](NC(=O)C(C)(C)Oc1ccncc1)[C@H](Cc1ccc(Cl)cc1)c1ccccc1,IC50,Cannabinoid receptor 1,17 nM
same,IC50,Cannabinoid receptor 2,1200 nM
C[C@@H](NC(=O)C(C)(C)Oc1ccc(Cl)cc1)[C@H](Cc1ccc(Cl)cc1)c1ccccc1,IC50,Cannabinoid receptor 1,170 nM
same,IC50,Cannabinoid receptor 2,1700 nM
C[C@H](NC(=O)C(C)(C)Oc1ccc(Cl)cc1)[C@@H](Cc1ccccc1)c1ccccc1,IC50,Cannabinoid receptor 1,33 nM
C[C@H](NC(=O)C(C)(C)Oc1ccc(Cl)cc1)[C@@H](Cc1ccccc1Cl)c1ccccc1,IC50,Cannabinoid receptor 1,140 nM
C[C@H](NC(=O)C(C)(C)Oc1ccc(Cl)cc1)[C@@H](Cc1ccc(Cl)cc1)c1ccc(F)cc1,IC50,Cannabinoid receptor 1,90 nM
C[C@H](NC(=O)C(C)(C)Oc1ccc(Cl)cn1)[C@@H](Cc1ccc(Cl)cc1)c1ccccc1,Activity,Homo sapiens,300 pmol/mg
C[C@H](NC(=O)C(C)(C)Oc1ccccc1)[C@@H](Cc1ccc(Cl)cc1)c1ccccc1,Activity,Homo sapiens,3900 pmol/mg
C[C@H](NC(=O)C(C)(C)Oc1ccc(Cl)cc1)[C@@H](Cc1ccc(Cl)cc1)c1ccccc1F,IC50,Cannabinoid receptor 1,12 nM
same,IC50,Cannabinoid receptor 2,410 nM
C[C@H](NC(=O)C(C)(C)Oc1ccc(C(F)(F)F)cn1)[C@@H](Cc1ccc(Cl)cc1)c1ccccc1,Activity,Homo sapiens,88 pmol/mg
C[C@H](NC(=O)C(C)(C)Oc1ccc(Cl)cc1)[C@@H](Cc1ccc(F)cc1)c1ccccc1,IC50,Cannabinoid receptor 1,14 nM
C[C@H](NC(=O)C(C)(C)Oc1ccc(C(F)(F)F)cn1)[C@@H](Cc1ccc(Cl)cc1)c1cccc(C#N)c1 [TARANABANT],bioavailability,[1],31%
same,concentration at 1 h,[2],110 nM
same,half-life,[3],14 h
same,Activity,Homo sapiens,27 pmol/mg
same,concentration at 1 h,[4],180 nM
same,Activity,Rattus norvegicus [5],Active
same,Activity,Rattus norvegicus [6],4%
same,half-life,[7],3.6 h
same,bioavailability,[8],31%
same,bioavailability,[9],74%
same,Activity,Rattus norvegicus [10],5%
same,Activity,Rattus norvegicus [11],7%
C[C@H](NC(=O)C(C)(C)Oc1cccnc1)[C@@H](Cc1ccc(Cl)cc1)c1ccccc1,IC50,Cannabinoid receptor 1,19 nM
C[C@H](NC(=O)C(C)(C)Oc1cc(F)cc(F)c1)[C@@H](Cc1ccc(Cl)cc1)c1ccccc1,Activity,Rattus norvegicus [12],81%
same,concentration at 1 h,[2],270 nM
same,Activity,Homo sapiens,1700 pmol/mg
same,concentration at 1 h,[4],350 nM
same,bioavailability,[9],19%
same,Activity,Rattus norvegicus [13],55%
C[C@@H](NC(=O)C(C)(C)Oc1ccc(Cl)cc1)[C@H](Cc1ccc(Cl)cc1)c1ccc(Cl)cc1,IC50,Cannabinoid receptor 1,13 nM
same,IC50,Cannabinoid receptor 2,600 nM
C[C@H](NC(=O)C(C)(C)Oc1ccc(Cl)cc1)[C@@H](Cc1ccc(C(F)(F)F)cc1)c1ccccc1,IC50,Cannabinoid receptor 1,3.4 nM
C[C@H](NC(=O)C(C)(C)Oc1ccccn1)[C@@H](Cc1ccc(Cl)cc1)c1ccccc1,Activity,Homo sapiens,910 pmol/mg

# — ChEMBL document CHEMBL1138208, “Discovery of N-[(1S,2S)-3-(4-Chlorophenyl)-2- (3-cyanophenyl)-1-methylpropyl]-2-methyl-2- {[5-(trifluoromethyl)pyridin-2-yl]oxy}propanamide (MK-0364), a novel, acyclic cannabinoid-1 receptor inverse agonist for the treatment of obesity” (J Med Chem, 2006)
